For four molecules, inhibition in vivo, Time and Activity results are on record in ChEMBL document CHEMBL1177683, “Synthesis and pharmacological evaluation of pyrazine N-acylhydrazone derivatives designed as novel analgesic and anti-inflammatory drug candidates” (2010).

Test [1] has as its system Mus musculus. The experiment in a line: Antinociceptive activity in Swiss mouse assessed as inhibition of acetic acid-induced abdominal constrictions at 100 umol/kg, po administered 40 mins before acetic acid challenge measured for 25 mins relative to control. The test is classed as functional. Particulars: Abdomen. The method, boiled down: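 Mice were dosed at 100 µmol/kg po in arabic gum (10 mL/kg), 40 min before 0.6% v/v acetic acid ip (0.1 mL/10 g). Writhes (abdominal contraction, pelvic rotation, hind-limb extension) were counted for 20 min starting 5 min post-injection. Results are expressed as % inhibition versus vehicle controls. Groups of 6 (control 10), ANOVA/Dunnett.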

Test [2] has as its system Mus musculus. The experiment in a line: Analgesic activity against formalin-induced acute pain in Swiss mouse assessed inhibition of nociception at 100 umol/kg, po administered 40 mins before formalin challenge measured for 15 to 30 mins relative to control. Type of test: functional. In outline:
(§1)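 Mice, 6 per group, received 20 µL of 2.5% formalin (0.92% formaldehyde in saline) into the ventral surface of the right hind paw. Dosing was 100 µmol/kg po in arabic gum vehicle (10 mL/kg), 40 min beforehand. Time spent licking the injected paw was recorded over 0–5 min (neurogenic phase) and 15–30 min (inflammatory phase). Data are mean ± S.E.M., ANOVA/Dunnett versus vehicle.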

The test system of test [3] is Mus musculus. Briefly: Analgesic activity in Swiss mouse assessed as increase in latency of paw licking at 100 umol/kg, po after 60 mins measured for 60 seconds by hot plate test (reference value: 4.9 +/- 0.5 seconds). The test is classed as functional. (Hot-plate and tail-flick tests time the reaction to a heat stimulus.)
Test [4] has as its system Mus musculus. The experiment in a line: Analgesic activity in Swiss mouse assessed as increase in latency of paw licking at 100 umol/kg, po after 90 mins measured for 60 seconds by hot plate test (reference value: 5.9 +/- 0.8 seconds). The test is classed as functional.
Test [5] concerns Mus musculus. The experiment in a line: Analgesic activity in Swiss mouse assessed as increase in latency of paw licking at 100 umol/kg, po after 120 mins measured for 60 seconds by hot plate test (reference value: 5.6 +/- 0.5 seconds). Type of test: functional.
Test [6] relates to Mus musculus. The experiment in a line: Analgesic activity in Swiss mouse assessed as increase in latency of paw licking at 100 umol/kg, po after 150 mins measured for 60 seconds by hot plate test (reference value: 5.1 +/- 0.4 seconds). Type of test: functional.
Test [7] concerns Rattus norvegicus. The experiment in a line: Antiinflammatory effect in complete Freund's adjuvant-induced Wistar rat arthritis model assessed as inhibition of paw edema at 100 umol/kg, po daily once administered on day 14 post adjuvant challenge measured on day 16 post adjuvant challenge. The test is classed as functional, organism-based. In outline:
(§2)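 Wistar rats (130–170 g) received 0.1 mL complete Freund's adjuvant into the right paw. On day 13, arthritic rats were grouped (n=6) with matched scores. Dosing was 100 µmol/kg po daily from day 14 to 21, with arabic gum vehicle (10 mL/kg) for controls. Paw volume was measured by […] on days 1 and 14–21. Data are mean ± S.E.M., ANOVA/Dunnett.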

Test [8] concerns Rattus norvegicus. The experiment in a line: Antiinflammatory effect in complete Freund's adjuvant-induced Wistar rat arthritis model assessed as inhibition of paw edema at 100 umol/kg, po daily once administered on day 14 post adjuvant challenge measured on day 17 post adjuvant challenge. The test is classed as functional, organism-based. The method, boiled down:
as §2

Test [9] concerns Rattus norvegicus. The experiment in a line: Antiinflammatory effect in complete Freund's adjuvant-induced Wistar rat arthritis model assessed as inhibition of paw edema at 100 umol/kg, po daily once administered on day 14 post adjuvant challenge measured on day 21 post adjuvant challenge. Type of test: functional, organism-based. The method, boiled down:
as §2

The test system of test [10] is Mus musculus. Briefly: Antiedematogenic activity in Swiss mouse assessed as inhibition of capsaicin-induced ear edema at 100 umol/kg, po administered 40 mins before capsaicin challenge measured after 30 mins relative to control.
In test [11] the test system is Mus musculus. Briefly: Antiedematogenic activity in Swiss mouse assessed as decrease of capsaicin-induced ear edema weight at 100 umol/kg, po administered 40 mins before capsaicin challenge measured after 30 mins relative to control. Also noted: scale not given: the % may be the effect or the level left.
The subject of test [12] is Mus musculus. Briefly: Analgesic activity in Swiss mouse assessed as increase in latency of paw licking at 15 umol/kg, ip after 60 mins measured for 60 seconds by hot plate test (reference value: 4.9 +/- 0.5 seconds). Type of test: functional.
In test [13] the test system is Mus musculus. The experiment in a line: Analgesic activity in Swiss mouse assessed as increase in latency of paw licking at 15 umol/kg, ip after 90 mins measured for 60 seconds by hot plate test (reference value: 5.9 +/- 0.8 seconds). Type of test: functional.
Test [14] deals with Mus musculus. The experiment in a line: Analgesic activity in Swiss mouse assessed as increase in latency of paw licking at 15 umol/kg, ip after 120 mins measured for 60 seconds by hot plate test (reference value: 5.6 +/- 0.5 seconds). The test is classed as functional.
Test [15] deals with Mus musculus. Briefly: Analgesic activity in Swiss mouse assessed as increase in latency of paw licking at 15 umol/kg, ip after 150 mins measured for 60 seconds by hot plate test (reference value: 5.1 +/- 0.4 seconds). Type of test: functional.
In test [16] the test system is Mus musculus. Briefly: Analgesic activity against formalin-induced acute pain in Swiss mouse assessed as decrease of time spent in paw licking at 100 umol/kg, po administered 40 mins before formalin challenge measured for 0 to 5 mins. Type of test: functional, organism-based. The method, boiled down: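 Male or female adult Swiss mice (20–30 g, 6–8 weeks), groups of 6, dosed orally in arabic gum vehicle (10 mL/kg) 40 min before 20 µL of 2.5% formalin (0.92% formaldehyde in saline) into ventral surface of right hind paw. Paw-licking time recorded 0–5 min (neurogenic phase) after injection; mean ± S.E.M. versus vehicle controls, ANOVA with Dunnett test.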

Test [17] deals with Mus musculus. The experiment in a line: Analgesic activity against formalin-induced acute pain in Swiss mouse assessed as decrease of time spent in paw licking at 100 umol/kg, po administered 40 mins before formalin challenge measured for 15 to 30 mins. Type of test: functional, organism-based. The method, boiled down: as §1

The source made the active and inactive calls. No cut-off for these calls is given here.

For `O=C1CCC(N2C(=O)c3ccccc3C2=O)C(=O)N1` (stereo unspecified) [THALIDOMIDE], the results for the inhibition in vivo at 100 µmol/kg with Mus musculus [1], in the test with Mus musculus [2] and in the test with Mus musculus [10] were 73.3%, 66.7% and 25.2%, respectively. In addition, the Time worked out at 4.8 s in the test on Mus musculus [3], 7.5 s with Mus musculus [4], 6.8 s in the test with Mus musculus [5] and 5.9 s in the test on Mus musculus [6]. Besides, the result with Rattus norvegicus [7], in the test with Rattus norvegicus [8] and in the test with Rattus norvegicus [9] was Active. For the same molecule, in the test on Mus musculus [11], the Activity came to 46.6%.

With `CN1CC[C@]23c4c5ccc(O)c4O[C@H]2[C@@H](O)C=C[C@H]3[C@H]1C5` [MORPHINE], the Time came to 12.8 s with Mus musculus [12], 10.3 s in the test with Mus musculus [13], 9.7 s with Mus musculus [14] and 9.7 s in the test on Mus musculus [15].

As to `O=C(N/N=C/c1ccccc1O)c1cnccn1`, the values for the inhibition in vivo at 100 µmol/kg with Mus musculus [1], in the test on Mus musculus [2] and with Mus musculus [10] were 73.1%, 16.2% and 42%, respectively. Besides, the outcome with Mus musculus [16] was Active. Also, the Time with Mus musculus [3] came out at 4 s; with Mus musculus [4], 5.2 s; in the test on Mus musculus [5], 6.4 s; in the test with Mus musculus [6], 5.2 s. In addition, the Activity with Mus musculus [11] came out at 33.9%.

Regarding `COc1cc(/C=N/NC(=O)c2cnccn2)cc(OC)c1OC`, the inhibition in vivo (usually the percentage by which the read-out fell short of the control) at 100 µmol/kg in the test on Mus musculus [1] was 97.1%; in the test on Mus musculus [2], 86%; in the test with Mus musculus [10], 70%. Besides, the result with Mus musculus [17], in the test on Rattus norvegicus [7], in the test on Rattus norvegicus [8] and in the test with Rattus norvegicus [9] was Active. For the same molecule, the Time in the test on Mus musculus [3] was 4 s; in the test with Mus musculus [4], 4.8 s; in the test with Mus musculus [5] it was 4.3 s; in the test on Mus musculus [6] it was 5.3 s. The Activity with Mus musculus [11] is given as 17.6%.
